Assay results taken from paper PMC6536312 (Bioorganic & medicinal chemistry, 2019).
Where two headings read alike, the source gives them in different places.

Experiments:
MDA-MB-231 cells = experiment: Cell viability study; assay type: cell-based, human
In short: (§1)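 Cells were maintained in high-glucose GlutaMax DMEM with 10% heat-inactivated FBS. They were seeded at 20,000/well, left overnight in 5% FBS medium, then dosed in 1:9 DMSO/acetone against vehicle controls, redosed every 24 h for the 48 h and 72 h runs. Resazurin (0.02% in PBS) was added for 2-3 h, read at ex 560/em 590 nm. IC50 came from nonlinear regression of log concentration versus % control.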

Panc-1 cells = experiment: Cell viability study; assay type: cell-based, human
In short: as §1

σ2 receptor [1] = target: T1, σ2 receptor (Rattus norvegicus, UniProt Q5U3Y7); conditions: previously reported; cited from earlier work
T1 sequence (Q5U3Y7 1-176): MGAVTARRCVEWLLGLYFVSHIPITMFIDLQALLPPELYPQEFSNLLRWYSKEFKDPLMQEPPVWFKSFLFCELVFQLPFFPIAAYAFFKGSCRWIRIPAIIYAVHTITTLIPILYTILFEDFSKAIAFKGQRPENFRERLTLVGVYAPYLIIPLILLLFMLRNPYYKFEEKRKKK

σ1 receptor = σ1 receptor (Cavia porcellus, UniProt Q60492); experiment: Radioligand binding assay at sigma-1 receptor
σ2 receptor [2] = target: T1, σ2 receptor; experiment: Radioligand binding assay at sigma-2 receptor; conditions: for fold lower affinity at the σ2 receptor than compound 3: vs compound 3

Chain of σ1 receptor (Q60492 whole entry): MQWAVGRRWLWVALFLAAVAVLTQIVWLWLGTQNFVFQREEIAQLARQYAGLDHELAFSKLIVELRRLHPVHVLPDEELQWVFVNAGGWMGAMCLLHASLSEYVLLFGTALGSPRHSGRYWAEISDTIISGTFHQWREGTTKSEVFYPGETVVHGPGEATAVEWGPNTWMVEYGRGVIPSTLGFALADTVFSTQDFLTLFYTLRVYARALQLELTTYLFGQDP

N.N.[Cl][Pt][Cl] [Cisplatin]
IC50 (MDA-MB-231 cells; read-out: IC50 (48 h), cell viability, MDA-MB-231, 48 h treatment): 50 ± 9.8 µM | IC50 (MDA-MB-231 cells; read-out: IC50 (72 h), cell viability, MDA-MB-231, 72 h treatment): 64.2 ± 4.3 µM

O=C(CCCN1CCCN(c2ccc(Cl)cc2)CC1)c1ccc(F)cc1 [Compound 1, 4-(4-(4-chlorophenyl)-1,4-diazepan-1-yl)-1-(4-fluorophenyl)butan-1-one]
IC50, cell viability (Panc-1 cells): sub-micromolar | Ki(σ1)/Ki(σ2) (σ2 receptor [1]): 4.3

O=C1c2ccc(F)cc2CC1CCN1CCCN(c2ccc(Cl)cc2)CC1 (stereo not shown) [Compound 3]
fold lower affinity for the σ1 receptor compared to compound 1 (σ1 receptor; vs compound 1): more than 2 fold | fold higher affinity for σ2 receptor compared to compound 1 (σ2 receptor [2]; vs compound 1): greater than 9 fold

O=C1c2ccccc2CC1CCN1CCCN(c2ccc(Cl)cc2)CC1 (stereo not shown) [Compound 4, 2-(2-(4-(4-chlorophenyl)-1,4-diazepan-1-yl)ethyl)-2,3-dihydro-1H-inden-1-one]
fold higher affinity than compound 3 at the σ1 receptor (σ1 receptor; vs compound 3): 3 fold | fold lower affinity at the σ2 receptor than compound 3 (σ2 receptor [2]): over 7 fold

O=C1c2ccc(Cl)cc2CC1CCN1CCCN(c2ccc(Cl)cc2)CC1 (stereo not shown) [Compound 8, 5-chloro-2-(2-(4-(4-chlorophenyl)-1,4-diazepan-1-yl)ethyl)-2,3-dihydro-1H-inden-1-one]
fold lower affinity at the σ2 receptor than compound 3 (σ2 receptor [2]): over 31 fold

O/N=C(\CCCN1CCCN(c2ccc(Cl)cc2)CC1)c1ccc(F)cc1 [Compound 12, 4-(4-(4-chlorophenyl)-1,4-diazepan-1-yl)-1-(4-fluorophenyl)butan-1-one oxime]
IC50, cell viability (Panc-1 cells): sub-micromolar
